# In ChEMBL document CHEMBL1821694, “Design and synthesis of novel amide AKT1 inhibitors with selectivity over CDK2” (Bioorg Med Chem Lett, 2011):
# Columns and labels:
# [1] = biological target: Cyclin-dependent kinase 2 (Homo sapiens, UniProt P24941); assay: Inhibition of CDK2
# [2] = Inhibition of PKA
# [3] = biological target: T1, RAC-alpha serine/threonine-protein kinase (Homo sapiens, UniProt P31749); assay: Inhibition of AKT1-mediated PRAS40 phosphorylation in human U87MG cells after 1 hr in presence of 5% FBS by ELISA assay; type: cell-based, U-87MG ATCC
# Outline: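 U87MG cells kept in medium with 5% FBS; inhibitor added as threefold serial dilutions, 1 h incubation at 37 °C, then phospho-PRAS40 measured. Values are means ± SD, n ≥ 3.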
# [4] = biological target: T1, RAC-alpha serine/threonine-protein kinase; assay: Inhibition of AKT1
# [5] = Clearance in rat; type: ADME, organism-based; conditions: in vivo
# [6] = Metabolic stability in human liver microsomes assessed as compound turnover; type: ADME, Microsome; conditions: read-out: Activity
# Liver microsomes = assay: Metabolic stability in rat liver microsome; type: ADME
# T1 sequence (P31749 whole entry): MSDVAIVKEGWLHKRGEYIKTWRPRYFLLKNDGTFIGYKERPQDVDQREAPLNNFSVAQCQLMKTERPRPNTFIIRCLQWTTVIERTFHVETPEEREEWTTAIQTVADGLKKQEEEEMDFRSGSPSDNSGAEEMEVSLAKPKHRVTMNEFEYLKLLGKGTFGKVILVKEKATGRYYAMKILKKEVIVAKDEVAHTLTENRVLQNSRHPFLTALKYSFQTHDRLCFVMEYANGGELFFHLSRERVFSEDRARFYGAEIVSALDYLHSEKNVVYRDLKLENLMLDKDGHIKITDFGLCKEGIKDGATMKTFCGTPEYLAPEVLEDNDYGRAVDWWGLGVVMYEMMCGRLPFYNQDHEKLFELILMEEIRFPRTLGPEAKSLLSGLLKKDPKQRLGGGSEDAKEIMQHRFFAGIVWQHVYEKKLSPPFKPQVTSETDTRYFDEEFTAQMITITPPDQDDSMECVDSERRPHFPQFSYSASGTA
SMILES,IC50 [1] [nM],IC50 [2] [nM],IC50 [3] [nM],IC50 [4] [nM],clearance [5] [mL/min/kg],metabolised [6] [%],Stability (Liver microsomes) [%]
N[C@H](CNc1nnc(-c2ccc3cnccc3c2)s1)Cc1ccc(C(F)(F)F)cc1,50,6,,,,,
N[C@H](CNc1nnc(-c2ccc3c(c2)CC(=O)N3)s1)Cc1ccc(C(F)(F)F)cc1,190,170,300,20,,,
N[C@H](CNC(=O)c1ccc2cnccc2c1)Cc1ccc(C(F)(F)F)cc1,> 25000,1560,,3380,,,
O=C(NC(c1ccc(Cl)c(Cl)c1)C1CCCNC1)c1ccc2cnccc2c1 (stereo not drawn),21000,,,20,,,
O=C(N[C@@H](c1ccc(Cl)c(Cl)c1)C1CNC1)c1ccc2cnccc2c1,690,10,240,7,173,10.9,33.4
O=C(N[C@H](c1ccc(Cl)c(Cl)c1)C1CNC1)c1ccc2cnccc2c1,9800,30,,110,,,
CC(C)CN1CCC([C@@H](NC(=O)c2ccc3cnccc3c2)c2ccc(Cl)c(Cl)c2)CC1,> 25000,2010,,2140,,,
O=C(N[C@@H](c1ccc(Cl)c(Cl)c1)C1CCN(Cc2ccccc2)CC1)c1ccc2cnccc2c1,> 25000,390,,240,,,
O=C(N[C@@H](c1ccc(Cl)c(Cl)c1)C1CCN(Cc2ccc(C(F)(F)F)cc2)CC1)c1ccc2cnccc2c1,> 25000,980,,2300,,,
CN1CC([C@@H](NC(=O)c2ccc3cnccc3c2)c2ccc(Cl)c(Cl)c2)C1,360,10,,7,,,
O=C(NC(c1ccc(Cl)c(Cl)c1)C1CCNC1)c1ccc2cnccc2c1 (mixture of isomers),> 25000,10,,30,,,
O=C(NC(c1ccccc1)C1CCNCC1)c1ccc2cnccc2c1 (racemic),19700,250,,850,,,
O=C(NC(c1ccc2ccccc2c1)C1CCNCC1)c1ccc2cnccc2c1 (racemic),> 25000,260,,400,,,
O=C(NC(c1nccs1)C1CCNCC1)c1ccc2cnccc2c1 (racemic),> 25000,1070,,1570,,,
COc1ccc(C(NC(=O)c2ccc3cnccc3c2)C2CCNCC2)cc1F (racemic),> 25000,130,,1510,,,
O=C(NC(c1ccc(F)c(F)c1)C1CCNCC1)c1ccc2cnccc2c1 (racemic),> 25000,160,,2680,,,
O=C(NC(c1ccc(Cl)c(-c2ccccc2)c1)C1CCNCC1)c1ccc2cnccc2c1 (racemic),> 25000,220,,200,,,
N#Cc1cc(C(NC(=O)c2ccc3cnccc3c2)C2CCNCC2)ccc1Cl (racemic),> 25000,160,,80,,,

SMILES,IC50 [1] [nM],IC50 [2] [nM],IC50 [3] [nM],IC50 [4] [nM],clearance [5] [mL/min/kg],metabolised [6] [%],Stability (Liver microsomes) [%]
O=C(NC(c1cccc(Cl)c1)C1CCNCC1)c1ccc2cnccc2c1 (racemic),> 25000,30,,70,,,
O=C(NC(c1ccc(Cl)cc1)C1CCNCC1)c1ccc2cnccc2c1 (racemic),> 25000,130,,190,,,
O=C(NC(c1ccc(Cl)c(F)c1)C1CCNCC1)c1ccc2cnccc2c1 (racemic),> 25000,,,40,,,
O=C(NC(c1cccc(Cl)c1Cl)C1CCNCC1)c1ccc2cnccc2c1 (racemic),> 25000,100,,120,,,
O=C(NC(c1ccc(Cl)c(Cl)c1)C1CCNCC1)c1ccc2cnccc2c1 (racemic),> 25000,50,,40,,,
O=C(NC(c1cnc(Cl)c(Cl)c1)C1CCNCC1)c1ccc2cnccc2c1 (racemic),> 25000,230,,140,,,
O=C1Cc2cc(C(=O)NC(c3ccc(Cl)c(Cl)c3)C3CCNCC3)ccc2N1 (racemic),,1150,,350,,,
O=C(NC(c1ccc(Cl)c(Cl)c1)C1CCNCC1)c1ccc2[nH]c(=O)oc2c1 (racemic),,13700,,460,,,
O=C(NC(c1ccc(Cl)c(Cl)c1)C1CCNCC1)c1ccc2[nH]ncc2c1 (racemic),,290,,250,,,
COc1cc2cnccc2cc1C(=O)NC(c1ccc(Cl)c(Cl)c1)C1CCNCC1 (racemic),,30,,39,,,
COc1ccc(-c2cc3cnccc3cc2C(=O)NC(c2ccc(Cl)c(Cl)c2)C2CCNCC2)cc1 (racemic),,670,,6850,,,
O=C(NC(c1ccc(Cl)c(Cl)c1)C1CCNCC1)c1ccc2cnc(F)cc2c1 (racemic),> 25000,90,390,20,58.3,10,15.9
O=C(NC(c1ccc(Cl)c(Cl)c1)C1CCNCC1)c1ccc2cnc(Cl)cc2c1 (racemic),,,,140,,,
O=C(NC(c1ccc(Cl)c(Cl)c1)C1CCCCC1)c1ccc2cnccc2c1 (racemic),> 25000,> 25000,,5800,,,
O=C(NC(c1cncnc1)c1ccc(Cl)c(Cl)c1)c1ccc2cnccc2c1 (racemic),> 25000,3410,,12700,,,
O=C(NC(c1ccncc1)c1ccc(Cl)c(Cl)c1)c1ccc2cnccc2c1 (racemic),> 25000,> 25000,,20400,,,
"O=C(NC(c1ccc(Cl)c(Cl)c1)C1CCNCC1)c1ccc2cnncc2c1 (single isomer, unassigned)",,850,,330,,,
